Measured values reported in ChEMBL document CHEMBL3259564, “Synthesis and evaluation of immunostimulant plasmalogen lysophosphatidylethanolamine and analogues for natural killer T cells” (Bioorg Med Chem, 2014).
Active and inactive are the calls of the source. No cut-off for these calls is given here.

How the values were obtained:
2H4 = assay: Immunostimulatory activity in mouse NKT hybridoma 2H4 cells assessed as IL-2 production at 100 ng/ml after 24 hrs by plate-bound mCD1d presenting assay; format: functional, cell-based
Method in brief: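 Plates were coated with mouse CD1d protein overnight at 4 °C, PBS-washed and blocked with PBS/10% FCS for 1 h. Compound at 100 ng/mL was loaded for 24 h at 37 °C, then washed off. 2H4 NKT hybridoma cells were added, and IL-2 was measured by ELISA after 24 h. Data are mean ± SD of three independent experiments, with Student's t test against vehicle.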

Mus musculus [1] = organism: Mus musculus; assay: Immunostimulatory activity in C57BL/6 mouse splenocytes assessed as IL-4 production at 100 ng/ml after 72 hrs by ELISA; format: functional, cell-based
Method in brief: (§1)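 C57BL/6 mouse splenocytes were cultured for 72 h with compound at 100 ng/mL or DMSO vehicle in RPMI1640 with 10% FCS, humidified 5% CO2. IFN-γ and IL-4 in the supernatants were measured by ELISA. Assays were run in triplicate and reported as mean ± SD.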

Mus musculus [2] = organism: Mus musculus; assay: Immunostimulatory activity in C57BL/6 mouse splenocytes assessed as IFN-gamma production at 100 ng/ml after 72 hrs by ELISA; format: functional, cell-based; method in brief: as §1
Mus musculus [3] = assay: In vivo immunostimulatory activity in C57BL/6 mouse assessed as increase in serum IL-4 level at 1 ug, ip after 2 to 24 hrs by ELISA; format: functional, organism-based
Method in brief: (§2)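 C57BL/6 mice were given compound by intraperitoneal injection. Serum IFN-γ and IL-4 were measured at 2 h and at a later time point. Data are mean ± SD.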

Mus musculus [4] = assay: In vivo immunostimulatory activity in C57BL/6 mouse assessed as increase in serum IFN-gamma level at 1 ug, ip after 2 hrs by ELISA; format: functional, organism-based; method in brief: as §2
Mus musculus [5] = organism: Mus musculus; assay: Immunostimulatory activity in C57BL/6 mouse splenocytes assessed as IL-4/IFN-gamma ratio at 100 ng/ml after 72 hrs by ELISA; format: functional, cell-based
Method in brief: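 Whole C57BL/6 splenocytes were given compound at 100 ng/mL or DMSO for 72 h in RPMI1640 with 10% FCS. Supernatant IL-4 and IFN-γ were measured by ELISA. The IL-4/IFN-γ ratio was normalized to the DMSO control. Triplicate, mean ± SD.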

Mus musculus [6] = assay: In vivo immunostimulatory activity in C57BL/6 mouse assessed as increase in serum IFN-gamma level at 1 ug, ip after 24 hrs by ELISA; format: functional, organism-based; method in brief: as §2

Row | SMILES | Activity (2H4) | Activity (Mus musculus [1]) | Activity (Mus musculus [2]) | Activity (Mus musculus [3]) | Activity (Mus musculus [4]) | Activity (Mus musculus [5]) | Activity (Mus musculus [6])
1 | CCCCCCCC/C=C\CCCCCCCCCCCCOC[C@@H](O)COP(=O)(O)OCCN | Active | Active | Active | Active | Active | Active | inactive
2 | CCCCCCCCCCCCCC/C=C\OC[C@@H](O)COP(=O)(O)OCCN |  | Active | Active | Active | Active | Active | 
3 | CCCCC/C=C\C/C=C\CCCCCCCCC#COC[C@@H](O)COP(=O)(O)OCCN | Active |  | Active | Active | Active | Active | inactive
4 | CCCCCCCC/C=C\CCCCCCCCC#COC[C@@H](O)COP(=O)(O)OCCN | Active | Active | Active | Active | Active | Active | inactive
5 | CCCCC/C=C\C/C=C\CCCCCCCC/C=C\OC[C@@H](O)COP(=O)(O)OCCN | Active |  | Active | Active | Active | Active | inactive
6 | CCCCCCCC/C=C\CCCCCCCC(=O)OC[C@@H](O)COP(=O)(O)OCCN | Active | Active | Active | Active | Active | Active | inactive
